From ChEMBL document CHEMBL3112586, “Synthesis of neolignans as microtubule stabilisers” (Bioorg Med Chem, 2014)
Active and inactive are the calls of the source. No cut-off for these calls is given here.

Experiments:
[1] = tested on: Mus musculus; assay: Toxicity in Swiss albino mouse assessed as relative lungs weight at 5 to 1000 mg/kg, po relative to control; type: organism-based; design: dose 5-1000 mg/kg, route oral; details: in vivo
Method in brief: (§1)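 One oral dose (5–1000 mg/kg; DMSO then 0.7% carboxymethyl cellulose vehicle; controls vehicle-only) was given to groups of 6 mice (3 male, 3 female). On day 7 the animals were sacrificed and necropsied for gross pathology. Absolute and relative weights of vital organs were recorded and compared with control.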

[2] = tested on: Mus musculus; assay: Toxicity in Swiss albino mouse assessed as change in total haemoglobin level at 300 mg/kg, po (reference value: 11.39 +/- 0.84 g/dL); type: organism-based; design: dose 300 mg/kg, route oral; details: in vivo
[3] = tested on: Mus musculus; assay: Toxicity in Swiss albino mouse assessed as change in eosinophil count at 5 to 1000 mg/kg, po relative to control; type: organism-based; design: dose 5-1000 mg/kg, route oral; details: in vivo
[4] = tested on: Mus musculus; assay: Toxicity in Swiss albino mouse assessed as absolute heart weight at 5 to 1000 mg/kg, po relative to control; type: organism-based; design: dose 5-1000 mg/kg, route oral; details: in vivo
[5] = organism: Homo sapiens; assay: Induction of microtubule stabilization (unknown origin) at 4 to 20 uM
[6] = tested on: MCF7; assay: Induction of microtubule polymerization in human MCF7 cells assessed as actin-tubulin cytoskeleton stabilization at 10 to 40 uM by confocal microscopy; type: cell-based
Method in brief: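 MCF-7 cells treated, immunostained for actin and tubulin, and examined by confocal microscopy; paclitaxel-treated cells as positive control.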

[7] = tested on: Mus musculus; assay: Toxicity in Swiss albino mouse assessed as change in cholesterol level at 1000 mg/kg, po (reference value: 81.64 +/- 4.26 mg/dL); type: organism-based; design: dose 1000 mg/kg, route oral; details: in vivo
[8] = tested on: Mus musculus; assay: Toxicity in Swiss albino mouse assessed as relative heart weight at 5 to 1000 mg/kg, po relative to control; type: organism-based; design: dose 5-1000 mg/kg, route oral; details: in vivo; method in brief: as §1
[9] = tested on: Mus musculus; assay: Toxicity in Swiss albino mouse assessed as change in creatinine level at 1000 mg/kg, po (reference value: 0.63 +/- 0.18 mg/dL); type: organism-based; design: dose 1000 mg/kg, route oral; details: in vivo
[10] = tested on: Mus musculus; assay: Toxicity in Swiss albino mouse assessed as change in ALKP level at 1000 mg/kg, po (reference value: 218.67 +/- 12.43 U/L); type: organism-based; design: dose 1000 mg/kg, route oral; details: in vivo
[11] = tested on: Mus musculus; assay: Toxicity in Swiss albino mouse assessed as change in SGPT level at 1000 mg/kg, po (reference value: 12.28 +/- 3.73 U/L); type: organism-based; design: dose 1000 mg/kg, route oral; details: in vivo
[12] = tested on: Mus musculus; assay: Toxicity in Swiss albino mouse assessed as change in SGPT level at 5 mg/kg, po (reference value: 12.28 +/- 3.73 U/L); type: organism-based; design: dose 5 mg/kg, route oral; details: in vivo
[13] = Toxicity in po dosed Swiss albino mouse; type: organism-based; details: in vivo
Method in brief: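 Acute oral toxicity per OECD guideline 423. Mice of 20–25 g, 3 male and 3 female per group (n = 6), acclimatised 7 days. Single oral dose of 5, 50, 300 or 1000 mg/kg in DMSO suspended in 0.7% carboxymethyl cellulose; controls got vehicle only. Mortality and clinical signs checked hourly on the dosing day, then daily. On day 7: body weight, haematology, serum biochemistry, necropsy and organ weights.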

[14] = tested on: Mus musculus; assay: Toxicity in Swiss albino mouse assessed as change in SGOT level at 300 mg/kg, po (reference value: 25.27 +/- 1.32 U/L); type: organism-based; design: dose 300 mg/kg, route oral; details: in vivo
[15] = tested on: Mus musculus; assay: Toxicity in Swiss albino mouse assessed as change in RBC count at 1000 mg/kg, po (reference value: 5.43 +/- 0.27 million/mm'3); type: organism-based; design: dose 1000 mg/kg, route oral; details: in vivo
[16] = tested on: MCF7; assay: Cytotoxicity against human MCF7 cells after 48 hrs by MTT assay; type: functional, cell-based; details: MCF7, 48 h
Method in brief: (§2)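 Cells in DMEM, 10% FBS, 37 °C, 5% CO2, plated and incubated 24 h; compounds diluted in phenol-red-free DMEM with 0.5% FBS, vehicle control; after exposure, MTT (5 mg/mL stock) added 3 h, formazan dissolved in DMSO, absorbance 570 nm; IC50 derived; podophyllotoxin and tamoxifen positive controls.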

[17] = tested on: Mus musculus; assay: Toxicity in Swiss albino mouse assessed as change in total haemoglobin level at 50 mg/kg, po (reference value: 11.39 +/- 0.84 g/dL); type: organism-based; design: dose 50 mg/kg, route oral; details: in vivo
[18] = tested on: Mus musculus; assay: Toxicity in Swiss albino mouse assessed as relative kidney weight at 5 to 1000 mg/kg, po relative to control; type: organism-based; design: dose 5-1000 mg/kg, route oral; details: in vivo; method in brief: as §1
[19] = tested on: Mus musculus; assay: Toxicity in Swiss albino mouse assessed as morbidity at 5 to 1000 mg/kg, po; type: organism-based; design: dose 5-1000 mg/kg, route oral; details: in vivo
Method in brief: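 Swiss albino mice (3 male, 3 female per group, 20-25 g) were given one oral dose of 5, 50, 300 or 1000 mg/kg in DMSO/0.7% carboxymethyl cellulose, or vehicle. Mortality and signs of ill health were checked hourly on the dosing day, then daily for 7 days. Checks covered skin, mucous membranes, eyes, secretions, lachrymation, pilo-erection, respiration, gait, posture and response to handling.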

[20] = tested on: Mus musculus; assay: Toxicity in Swiss albino mouse assessed as change in serum protein level at 1000 mg/kg, po (reference value: 1.11 +/- 0.14 mg/ml); type: organism-based; design: dose 1000 mg/kg, route oral; details: in vivo
[21] = tested on: Mus musculus; assay: Toxicity in Swiss albino mouse assessed as absolute lungs weight at 5 to 1000 mg/kg, po relative to control; type: organism-based; design: dose 5-1000 mg/kg, route oral; details: in vivo
[22] = tested on: Mus musculus; assay: Toxicity in Swiss albino mouse assessed as absolute spleen weight at 5 to 1000 mg/kg, po relative to control; type: organism-based; design: dose 5-1000 mg/kg, route oral; details: in vivo
[23] = tested on: Mus musculus; assay: Toxicity in Swiss albino mouse assessed as change in total haemoglobin level at 1000 mg/kg, po (reference value: 11.39 +/- 0.84 g/dL); type: organism-based; design: dose 1000 mg/kg, route oral; details: in vivo
[24] = tested on: Mus musculus; assay: Toxicity in Swiss albino mouse assessed as change in total haemoglobin level at 5 mg/kg, po (reference value: 11.39 +/- 0.84 g/dL); type: organism-based; design: dose 5 mg/kg, route oral; details: in vivo
[25] = tested on: MCF7; assay: Cytotoxicity against human MCF7 cells after 24 hrs by MTT assay; type: functional, cell-based; details: MCF7, 24 h; method in brief: as §2
[26] = tested on: Mus musculus; assay: Toxicity in Swiss albino mouse assessed as change in serum protein level at 50 mg/kg, po (reference value: 1.11 +/- 0.14 mg/ml); type: organism-based; design: dose 50 mg/kg, route oral; details: in vivo
[27] = tested on: Mus musculus; assay: Toxicity in Swiss albino mouse assessed as change in WBC count at 300 mg/kg, po (reference value: 14.2 +/- 7.49 X 10^3/mm'3); type: organism-based; design: dose 300 mg/kg, route oral; details: in vivo
[28] = tested on: MCF7; assay: Cytotoxicity against human MCF7 cells after 48 to 72 hrs by MTT assay; type: functional, cell-based; method in brief: as §2
[29] = tested on: Mus musculus; assay: Toxicity in Swiss albino mouse assessed as change in albumin level at 1000 mg/kg, po (reference value: 3.35 +/- 0.51 g/dL); type: organism-based; design: dose 1000 mg/kg, route oral; details: in vivo
[30] = tested on: Mus musculus; assay: Toxicity in Swiss albino mouse assessed as change in body weight at 1000 mg/kg, po (reference value: 24.5 +/- 0.76 g); type: organism-based; design: dose 1000 mg/kg, route oral; details: in vivo
[31] = tested on: MDA-MB-231; assay: Cytotoxicity against human MDA-MB-231 cells after 72 hrs by MTT assay; type: functional, cell-based; details: MDA-MB-231, 72 h; method in brief: as §2
[32] = tested on: MCF7; assay: Cytotoxicity against human MCF7 cells after 72 hrs by MTT assay; type: functional, cell-based; details: MCF7, 72 h; method in brief: as §2
[33] = tested on: Mus musculus; assay: Toxicity in Swiss albino mouse assessed as change in RBC count at 5 mg/kg, po (reference value: 5.43 +/- 0.27 million/mm'3); type: organism-based; design: dose 5 mg/kg, route oral; details: in vivo

In the case of `CCOC(=O)/C=C/c1ccc(O)c(/C(=C/c2ccc(O)cc2)C(=O)OCC)c1`, the Activity [1] is reported as “Non-toxic”, the Activity [2] is reported as 10.83 g/dL and the Activity [3] is reported as “Non-toxic”. The Activity [4] was “Non-toxic”, the Activity [5] was “Active” and the Activity [6] was “inactive”. The Activity [7] was 60.3 mg/dL, the Activity [8] was “Non-toxic” and the Activity [9] was 1.87 mg/dL. For the same molecule, the Activity [10] was 143.89 U/L, the Activity [11] was 21.95 U/L and the Activity [12] was 13.15 U/L. It also gave an MTD [13] of 300 mg/kg, an Activity [14] of 37.95 U/L and an Activity [15] of 5.15 million/mm3. The IC50 [16] was 9.29 µM, the Activity [17] was 10.67 g/dL and the Activity [18] was “Non-toxic”. The Activity [19] was “Non-toxic”, the Activity [20] was 1.02 mg/mL and the Activity [21] was “Non-toxic”. For the same molecule, the Activity [22] was “Non-toxic”, the Activity [23] was 13.32 g/dL and the Activity [24] was 12.35 g/dL. The IC50 [25] was 12 µM, the Activity [26] was 0.94 mg/mL and the Activity [27] was 13.76 ×10³ /mm3. For the same molecule, the Activity [28] was “Active”, the Activity [29] was 3.86 g/dL and the Activity [30] was 26.5 g. The IC50 [31] was 0.45 µM, the IC50 [32] was 3.27 µM and the Activity [33] was 5.99 million/mm3.
